Test results published in ChEMBL document CHEMBL1123757, “Selective thromboxane synthetase inhibitors and antihypertensive agents. New derivatives of 4-hydrazino-5H-pyridazino[4,5-b]indole, 4-hydrazinopyridazino[4,5-a]indole, and related compounds” (J Med Chem, 1987).

Columns and labels:
Cavia porcellus [1] = assay: Ex vivo inhibition of platelet aggregation induced by ADP-II at 30 mg/kg; No significance; type: functional, organism-based; set-up: dose 30 mg/kg
Outline: (§1)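 Fasted male or female guinea pigs (250–300 g, five per group) dosed orally in normal saline or saline with 0.2% (carboxymethyl)cellulose/1.0% Tween 80; controls given vehicle. Under ether, cardiac blood collected into 3.8% citrate. PRP adjusted to […] and aggregation induced by ADP (second wave) or AA, read by absorbance aggregometry. PGE2 and TXB2 measured by RIA.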

Rattus norvegicus [2] = assay: Antihypertensive activity in spontaneously hypertensive rats (SHR) measured by percentage fall in cardiac rhythm (CR) at 25 mg/kg administered perorally at 24 h;No significance; type: functional, organism-based; set-up: dose 25 mg/kg; conditions: Heart
Outline: (§2)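 Conscious SHR (Okamoto strain), 8 weeks old, male and female, 300–350 g, systolic BP ≥190 mmHg, CR 400–650 beats/min. Given ip or po at 2.5 mL/kg in normal saline or saline with 0.2% (carboxymethyl)cellulose and 1.0% Tween 80. Tail AP and CR recorded by mechanical transduction at 1, 3, 5 and 24 h, five animals per dose. Effect expressed as % fall versus control.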

Cavia porcellus [3] = assay: Ex vivo inhibition of platelet aggregation induced by AA at 50 mg/kg; No significance; type: functional, organism-based; set-up: dose 50 mg/kg; outline: as §1
Rattus norvegicus [4] = assay: Percent increase in cardiac rhythm, directly measured on carotid (iv on the jugular vein) of spontaneously hypertensive rats at 1 mg/kg after 75 minutes;No significance; type: functional, organism-based; set-up: dose 1 mg/kg; conditions: Heart
Outline: (§3)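 Anesthetized (sodium pentobarbital, 70 mg/kg) male and female Okamoto SHR, 8 weeks old, 300–350 g. Given iv into the jugular vein in normal saline. Arterial pressure and cardiac rhythm are recorded directly from the carotid by polygraph at set times after dosing. Each is expressed as percent change from the pre-dose control value.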

Rattus norvegicus [5] = assay: Antihypertensive activity in spontaneously hypertensive rats (SHR) measured by percentage fall in cardiac rhythm (CR) at 1 mg/kg administered intraperitoneally at 24 h;No significance; type: functional, organism-based; set-up: dose 1 mg/kg; conditions: Heart
Outline: (§4)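 Unanesthetized Okamoto-strain SHR, male and female, 8 weeks old, 300–350 g, systolic pressure ≥190 mmHg, heart rate 400–650 beats/min; five animals per dose. Given ip at 2.5 mL/kg, dissolved or suspended in normal saline or saline with 0.2% (carboxymethyl)cellulose and 1.0% Tween 80. Tail AP and CR recorded by mechanical transduction at set times; reported as percentage fall from control.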

Rattus norvegicus [6] = assay: Antihypertensive activity in spontaneously hypertensive rats (SHR) measured by percentage fall in cardiac rhythm (CR) at 1 mg/kg administered intraperitoneally at 5 h;No significance; type: functional, organism-based; set-up: dose 1 mg/kg; conditions: Heart; outline: as §4
Rattus norvegicus [7] = assay: Antihypertensive activity in spontaneously hypertensive rats (SHR) measured by percentage fall in cardiac rhythm (CR) at 25 mg/kg administered intraperitoneally at 24 h;No significance; type: functional, organism-based; set-up: dose 25 mg/kg; conditions: Heart; outline: as §4
[8] = target: T1, Thromboxane-A synthase (Homo sapiens) (UniProt P24557); assay: Effect on thromboxane synthetase activity on in vitro platelet aggregation induced by AA at 10e -5 M expressed as percent […] in TXB2; type: functional
T1 sequence (whole entry): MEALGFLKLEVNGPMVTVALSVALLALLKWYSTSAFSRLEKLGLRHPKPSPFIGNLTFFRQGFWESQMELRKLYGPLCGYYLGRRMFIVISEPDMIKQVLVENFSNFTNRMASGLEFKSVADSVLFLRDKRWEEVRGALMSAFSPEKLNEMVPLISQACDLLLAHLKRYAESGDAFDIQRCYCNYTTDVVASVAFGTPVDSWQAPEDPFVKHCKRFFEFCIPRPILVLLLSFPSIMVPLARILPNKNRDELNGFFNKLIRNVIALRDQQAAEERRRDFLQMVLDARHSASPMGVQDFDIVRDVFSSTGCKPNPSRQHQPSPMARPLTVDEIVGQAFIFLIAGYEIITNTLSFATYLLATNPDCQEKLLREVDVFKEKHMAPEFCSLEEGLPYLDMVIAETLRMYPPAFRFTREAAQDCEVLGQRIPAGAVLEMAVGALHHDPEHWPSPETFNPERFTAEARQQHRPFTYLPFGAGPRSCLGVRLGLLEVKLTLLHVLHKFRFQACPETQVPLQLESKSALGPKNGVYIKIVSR
Outline: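 Human citrated PRP adjusted to 200 000 […], compound at 10^-5 M final in saline/10% ethylene glycol, incubated at 37 °C. Aggregation induced with arachidonic acid 0.6 mM and read by Born absorbance aggregometry. PGE2 and TXB2 in the aggregated samples measured by radioimmunoassay. n = 5.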

Rattus norvegicus [9] = assay: Antihypertensive activity in spontaneously hypertensive rats (SHR) measured by percentage fall in cardiac rhythm (CR) at 25 mg/kg administered perorally at 1 h;No significance; type: functional, organism-based; set-up: dose 25 mg/kg; conditions: Heart; outline: as §2
Rattus norvegicus [10] = assay: Percent increase in cardiac rhythm, directly measured on carotid (iv on the jugular vein) of spontaneously hypertensive rats at 1 mg/kg after 120 minutes;No significance; type: functional, organism-based; set-up: dose 1 mg/kg; conditions: Heart; outline: as §3
Rattus norvegicus [11] = assay: Percent increase in cardiac rhythm, directly measured on carotid (iv on the jugular vein) of spontaneously hypertensive rats at 1 mg/kg after 5 minutes;No significance; type: functional, organism-based; set-up: dose 1 mg/kg; conditions: Heart; outline: as §3
Cavia porcellus [12] = assay: Ex vivo inhibition of platelet aggregation induced by ADP-II at 50 mg/kg; No significance; type: functional, organism-based; set-up: dose 50 mg/kg; outline: as §1
Rattus norvegicus [13] = assay: Percent increase in cardiac rhythm, directly measured on carotid (iv on the jugular vein) of spontaneously hypertensive rats at 1 mg/kg after 180 minutes;No significance; type: functional, organism-based; set-up: dose 1 mg/kg; conditions: Heart; outline: as §3
Cavia porcellus [14] = assay: Ex vivo inhibition of platelet aggregation induced by AA at 30 mg/kg; No significance; type: functional, organism-based; set-up: dose 30 mg/kg; outline: as §1
Rattus norvegicus [15] = assay: Antihypertensive activity in spontaneously hypertensive rats (SHR) measured by percentage fall in arterial pressure (AP) at 1 mg/kg administered intraperitoneally at 5 h;No significance significance; type: functional, organism-based; set-up: dose 1 mg/kg; conditions: Artery; outline: as §4
Rattus norvegicus [16] = assay: Antihypertensive activity in spontaneously hypertensive rats (SHR) measured by percentage fall in arterial pressure (AP) at 1 mg/kg administered intraperitoneally at 24 h;No significance; type: functional, organism-based; set-up: dose 1 mg/kg; conditions: Artery; outline: as §4
Rattus norvegicus [17] = assay: Percent increase in cardiac rhythm, directly measured on carotid (iv on the jugular vein) of spontaneously hypertensive rats at 1 mg/kg after 240 minutes;No significance; type: functional, organism-based; set-up: dose 1 mg/kg; conditions: Heart; outline: as §3
Rattus norvegicus [18] = assay: Antihypertensive activity in spontaneously hypertensive rats (SHR) measured by percentage fall in arterial pressure (AP) at 25 mg/kg administered intraperitoneally at 1 h;No significance; type: functional, organism-based; set-up: dose 25 mg/kg; conditions: Artery; outline: as §4
Rattus norvegicus [19] = assay: Antihypertensive activity in spontaneously hypertensive rats (SHR) measured by percentage fall in cardiac rhythm (CR) at 25 mg/kg administered intraperitoneally at 5 h;No significance; type: functional, organism-based; set-up: dose 25 mg/kg; conditions: Heart; outline: as §2
Rattus norvegicus [20] = assay: Antihypertensive activity in spontaneously hypertensive rats (SHR) measured by percentage fall in arterial pressure (AP) at 25 mg/kg administered intraperitoneally at 3 h;No significance; type: functional, organism-based; set-up: dose 25 mg/kg; conditions: Artery; outline: as §4
Rattus norvegicus [21] = assay: Antihypertensive activity in spontaneously hypertensive rats (SHR) measured by percentage fall in cardiac rhythm (CR) at 25 mg/kg administered intraperitoneally at 1 h; type: functional, Heart; conditions: route intraperitoneal; outline: as §4
Rattus norvegicus [22] = assay: Antihypertensive activity in spontaneously hypertensive rats (SHR) measured by percentage fall in arterial pressure (AP) at 25 mg/kg administered intraperitoneally at 5 h;No significance; type: functional, organism-based; set-up: dose 25 mg/kg; conditions: Artery; outline: as §4
Homo sapiens [23] = species on record: Homo sapiens; assay: In vitro inhibition of platelet aggregation induced by ADP-II (PRP incubated for 5 minutes at 37 degree C) at 10e-5 M;No significance; type: functional
Outline: (§5)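 Human venous blood anticoagulated with 3.8% sodium citrate (1:9). PRP from centrifugation at 800 rpm for 10 min at room temperature. Count adjusted with PPP to […]. Compound in saline with 10% ethylene glycol is added to PRP and incubated at 37 °C before the agonist. Agonists: ADP 2×10^-5 M, AA 0.6 mM, PGH2 2.8 μM, adrenaline 0.6 μM. Born absorbance aggregometry; n = 5.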

Rattus norvegicus [24] = assay: Antihypertensive activity in spontaneously hypertensive rats (SHR) measured by percentage fall in arterial pressure (AP) at 25 mg/kg administered intraperitoneally at 24 h;No significance; type: functional, organism-based; set-up: dose 25 mg/kg; conditions: Artery; outline: as §4
Homo sapiens [25] = species on record: Homo sapiens; assay: In vitro inhibition of platelet aggregation induced by ADP-II (PRP incubated for 60 minutes at 37 degree C) at 10e-5 M; type: functional; conditions: 1 h; outline: as §5
Rattus norvegicus [26] = assay: Antihypertensive activity in spontaneously hypertensive rats (SHR) measured by percentage fall in cardiac rhythm (CR) at 25 mg/kg administered intraperitoneally at 3 h;No significance; type: functional, organism-based; set-up: dose 25 mg/kg; conditions: Heart; outline: as §2
Homo sapiens [27] = species on record: Homo sapiens; assay: In vitro inhibition of platelet aggregation induced by […] (PRP incubated for 5 minutes at 37 degree C) at 10e-5 M;NS means no significance; type: functional
Homo sapiens [28] = species on record: Homo sapiens; assay: In vitro inhibition of platelet aggregation induced by AA (PRP incubated for 60 minutes at 37 degree C) at 10e-5 M;NS means no significance; type: functional; outline: as §5

COc1ccc2[nH]c3c(NN)nncc3c2c1
inhibition (Cavia porcellus [1]): No significant values | Decrease in CR (Rattus norvegicus [2]): No significant values | inhibition (Cavia porcellus [3]): No significant values | Increase (Rattus norvegicus [4]): No significant values | Decrease in AP (Rattus norvegicus [5]): No significant values | Decrease in CR (Rattus norvegicus [6]): No significant values | Decrease in CR (Rattus norvegicus [7]): No significant values | inhibition [8]: 40% | Decrease in CR (Rattus norvegicus [9]): No significant values | Increase (Rattus norvegicus [10]): No significant values | Increase (Rattus norvegicus [11]): No significant values | inhibition (Cavia porcellus [12]): No significant values | Increase (Rattus norvegicus [13]): No significant values | inhibition (Cavia porcellus [14]): No significant values | Decrease in AP (Rattus norvegicus [15]): No significant values | Decrease in AP (Rattus norvegicus [16]): No significant values | Increase (Rattus norvegicus [17]): No significant values

CCOc1ccc2[nH]c3c(O)nncc3c2c1
Decrease in AP (Rattus norvegicus [18]): No significant values | Decrease in AP (Rattus norvegicus [19]): No significant values | inhibition (Rattus norvegicus [20]): No significant values | Decrease in CR (Rattus norvegicus [21]): 6% | Decrease in CR (Rattus norvegicus [22]): No significant values | inhibition (Homo sapiens [23]): No significant values | Decrease in AP (Rattus norvegicus [24]): No significant values | Decrease in CR (Rattus norvegicus [7]): No significant values | inhibition at 10 µM (Homo sapiens [25]): 100% | Decrease in CR (Rattus norvegicus [26]): No significant values | inhibition (Homo sapiens [27]): no significance | inhibition (Homo sapiens [28]): No significant values
